The source of these data is ChEMBL document CHEMBL1154820, “Synthesis, characterization and structure-activity relationship of novel N-phosphorylated E,E-3,5-bis(thienylidene)piperid-4-ones” (Eur J Med Chem, 2010).

Experiment [1] can be described thus: Cytotoxicity against human Caov3 cells after 72 hrs by MTT assay. The class given is functional, cell-based, Caov-3. In short, it runs like this: (§1)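 Cells kept in RPMI-1640 with 10% FBS, 2 mM L-glutamine and gentamicin; seeded at 1×10⁴ cells/well, attached overnight at 37 °C, 5% CO₂. Compounds dissolved in DMSO, diluted into FBS-free medium, tested at […], 10⁻⁵, 10⁻⁶, 10⁻⁷ M in triplicate for 72 h. MTT (5 mg/ml) added for 3 h at 37 °C, formazan dissolved in DMSO, OD read at 590 nm; viability loss versus untreated controls, IC50 read graphically; melphalan as positive control.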
(Tetrazolium assays rely on reduction of a dye to a coloured formazan, in cell work by metabolically active cells.)

The subject of another experiment is A549. Description: Cytotoxicity against human A549 cells after 72 hrs by MTT assay. The class given is functional, cell-based. The gist of the method:
as §1

For a further experiment, the system named is SK-OV-3. As to the kind of experiment: Cytotoxicity against human Scov3 cells after 72 hrs by MTT assay. The class given is functional, cell-based. In short, it runs like this: as §1
Where [2] appears, read: Homo sapiens, Caov-3, 72 h, read-out: IC50.
Setting [3] is: Homo sapiens, A549, 72 h, read-out: IC50.
The mark [4] stands for this setting: Homo sapiens, SK-OV-3, 72 h, read-out: IC50.

In the case of `CCOP(=O)(CCCN1C/C(=C\c2cccs2)C(=O)/C(=C/c2cccs2)C1)OCC`, the IC50 is 40 µM in experiment [1] (setting [2]), 30 µM with A549 (setting [3]) and 40 µM with SK-OV-3 (setting [4]).
As to `O=C1/C(=C/c2cccs2)CN(P(=O)(Oc2ccccc2)Oc2ccccc2)C/C1=C\c1cccs1`, the IC50 in experiment [1] (setting [2]) was 44 µM; in the experiment on A549 (setting [3]) it was 35 µM; with SK-OV-3 (setting [4]), 60 µM.
For the compound `N[C@@H](Cc1ccc(N(CCCl)CCCl)cc1)C(=O)O` [MELPHALAN], in experiment [1] (setting [2]), the IC50 amounted to 50 µM.
For the compound `O=C1/C(=C/c2cccs2)CNC/C1=C\c1cccs1`, the IC50 entry (in experiment [1] (caov-3); in the experiment with A549 (a549); in the experiment on SK-OV-3 (sk-ov-3)) was “Non-toxic” throughout.
Turning to `CCOP(=O)(CCN1C/C(=C\c2cccs2)C(=O)/C(=C/c2cccs2)C1)OCC`, the IC50 in experiment [1] (setting [2]) is 70 µM; in the experiment with A549 (setting [3]) it was 35 µM; with SK-OV-3 (setting [4]), 64 µM.
On to `CCOP(=O)(OCC)N1C/C(=C\c2cccs2)C(=O)/C(=C/c2cccs2)C1`, for which the IC50 was determined as 26 µM in experiment [1] (setting [2]), 27 µM with A549 (setting [3]) and 30 µM with SK-OV-3 (setting [4]).
Regarding `CN1C/C(=C/c2cccs2)C(=O)/C(=C/c2cccs2)C1`, the IC50 entry (in experiment [1] (caov-3); in the experiment with A549 (a549); with SK-OV-3 (sk-ov-3)) was “Non-toxic” each time.
`CCOP(=O)(CN1C/C(=C\c2cccs2)C(=O)/C(=C/c2cccs2)C1)OCC`: the IC50 in experiment [1] (setting [2]) is 20 µM; in the experiment on A549 (setting [3]), 15 µM; in the experiment on SK-OV-3 (setting [4]), 38 µM.
In the case of `CN1C/C(=C\c2cccs2)C(=O)/C(=C/c2cccs2)C1`, the IC50 result in experiment [1] (caov-3) was “Non-toxic”; in the experiment with A549 (setting [3]), 80 µM; in the experiment with SK-OV-3 (setting [4]), 85 µM.

A word on the IC50: it is the concentration that gives 50% inhibition.
